In ChEMBL document CHEMBL4513216, “Probing the Open Global Health Chemical Diversity Library for Multistage-Active Starting Points for Next-Generation Antimalarials” (ACS Infect Dis, 2020):

Test: Toxicity liver stage against HepG2, at 10uM
Format: cell-based
Design: test concentration 10 uM, cell line HepG2-A16-CD81EGFP
Conditions: human, HepG2-A16-CD81EGFP cells; read-out: INHIBITION
Summary of the method: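 Uninfected HepG2-A16-CD81EGFP cells, 3 × 10^3 per well, 1536-well, plated on prespotted compound at 10 μM final, parasite-free screening media added to match infected plates; puromycin 10 μM positive, DMSO 0.5% negative; run in parallel with 48 h PbLuc assay at 37 °C, 5% CO2; viability by CellTiter-Glo luminescence, normalized to controls.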

| Structure (SMILES) | cytotoxicity at 10 µM |
| --- | --- |
| NC(=O)CN1C(=O)CO[C@H]2CN(Cc3ccc(Cl)cc3)C[C@H]21 | 13% |
| COc1cccc(CN2CC[C@H](c3nnc(C)o3)C2)c1 | -0.902% |
| CCCC(O)CN1CCC(=O)N(Cc2ccccc2)Cc2ccccc21 (stereo unspecified) | 5.24% |
| Cc1c(Cl)cccc1S(=O)(=O)NCC(O)c1cccn1C (stereo unspecified) | -5.15% |
| O=C(c1cscn1)N1CCCC12CCCN(S(=O)(=O)c1ccccc1)C2 (stereo unspecified) | 4.35% |
| COc1cc(N2CC[C@@H](OC)[C@@H]2Cc2ccccc2)ncn1 | -138% |
| O=C(C1CCCC1)N1CCO[C@@H]2CNC[C@@H]21 | 8.34% |
| CN1CCN(C(=O)c2cc3c(s2)CCN3C(=O)C2CC2)CC1 | 8.52% |
| CN(C)C(=O)N1CCC2(CC1)COCCN(c1ncccn1)C2 | 8.42% |
| Cc1ccc(C(=O)N2CCc3ncnc(C)c3CC2)o1 | 7.89% |
| c1coc(CN2CC[C@@H]3O[C@@H](COCC4CCOCC4)CC[C@@H]32)c1 | -142% |
| COCC1COCCC12CCN(C(=O)CCc1ccccc1C)CC2 (stereo unspecified) | -1.52% |
| Cc1cc(F)ccc1NC(=O)Cn1cc(C(=O)O)ccc1=O | -0.555% |
| Cc1c(C(=O)O)cnn1-c1ccc(-c2nc(C(C)(C)C)no2)cn1 | 7.19% |
| O=C(Nc1cc(-c2cccnc2)no1)C1CCC1 | 2.82% |
| COCCN(C)C(=O)c1ccccc1-n1cc(CN(C)C)cn1 | -29.5% |
| COCC(=O)N1CCCC(Cc2cnc(-c3c(C)n[nH]c3C)cn2)C1 (stereo unspecified) | -4.51% |
| Cc1nc2ccccn2c1CC(=O)N[C@@H]1CCC[C@@H](N2CCCC2)[C@@H]1O | -5.13% |
| Cc1ccccc1C(=O)N1CCC(n2nnc3cc(F)ccc32)CC1 | 3.94% |
| NS(=O)(=O)CCNC(=O)CCc1cc(Br)cs1 | -3.39% |
| CCOC(=O)N1CCC(C(=O)Nc2nnc(C(F)(F)F)[nH]2)CC1 | -6.01% |

| Structure (SMILES) | cytotoxicity at 10 µM |
| --- | --- |
| CS(=O)(=O)NC1CCN(C(=O)NCC2CCCO2)CC1 (stereo unspecified) | -1.9% |
| NC(=O)COCCNC(=O)Nc1sc2ccccc2c1Cl | 8.81% |
| CC(C)CC(NC(=O)CN(C)C(=O)c1ccco1)c1cccs1 (stereo unspecified) | -1.24% |
| Cc1cccc(N2CCN(C(=O)CNCCn3cc(C)cn3)CC2)c1 | -2.83% |
| CN(C)c1cccc(C(=O)Nc2cnn(Cc3ccccn3)c2)c1 | 4.81% |
| CCCc1noc(C(C)N(CC)Cc2ccco2)n1 (stereo unspecified) | 7.3% |
| Cc1nc(CSCCC(=O)NCCNC(=O)OC(C)(C)C)cs1 | -2.3% |
| CC(C)Nc1cccc(C(=O)NCC(O)c2ccc(F)cc2F)c1 (stereo unspecified) | 14.8% |
| O=C(c1c[nH]c(=O)c(Cl)c1)N1CCc2ccccc2C1 | -11.1% |
| CCOCCC1(CNC(=O)c2ccc(C)nc2)CCCC1 | 7.25% |
| Cc1cc(C)c(C(=O)Nc2cccc(CN3CCC(CO)CC3)c2)o1 | -140% |
| Cc1c(NCC(C)(C)C)cccc1C(=O)NCc1ncnn1C | -3.53% |
| OCCN1CCC(CNCc2ccc(Br)cc2)CC1 | -8.29% |
| O=C(NCCc1nnc2n1CCC2)c1ccccc1OC1CCCC1 | -2.27% |
| Cc1ccc(NC(=O)CN2CCC(OCC3CCCO3)CC2)c(C)c1 (stereo unspecified) | -1.7% |
| NC(=O)CN1CCC(NC(=O)N2CCCC2c2ccsc2)CC1 (stereo unspecified) | 1.91% |
| CCN(C(C)=O)c1nc(CN2CCN(c3nccs3)CC2)cs1 | -6.01% |
| CC(=O)NCCNC(=O)NCCc1c(C)cc(C)cc1C | 6.02% |
| CCS(=O)(=O)NCCCNc1ncnc2cc(F)c(F)cc12 | 9.29% |
| COc1ccccc1C(C)(C)NC(=O)NC1CCC(O)CC1 (stereo unspecified) | -3.6% |
| CN(CC(N)=O)C(=O)c1cn(-c2ccc(Br)cc2)cn1 | 6.85% |

| Structure (SMILES) | cytotoxicity at 10 µM |
| --- | --- |
| CCc1nsc(NC2CCCn3nc(CC)nc32)n1 (stereo unspecified) | 16.2% |
| COc1ccc(NC(=O)C(c2cccc(F)c2)N2CCOCC2)cc1 (stereo unspecified) | 2.42% |
| Cc1nn(C)c(C)c1CN(Cc1cccn1-c1ncccn1)C(C)C | -0.316% |
| OCC1CCCCN1Cc1nc(Cc2cccc(F)c2)no1 (stereo unspecified) | -137% |
| Cc1cc(C[C@@H]2COC[C@@H]2NC(=O)CN2CCCCCC2)on1 | 1.29% |
| CCc1ccc(CN(C)Cc2cnc(S(=O)(=O)CC)n2CCOC)cc1 | -2.19% |
| Cc1nc(-c2nnc(SCC(=O)O)n2C(C)c2ccccc2)co1 (stereo unspecified) | -6.3% |
| C[C@@H]1CN(C(=O)C2CCS(=O)(=O)CC2)C[C@@]1(O)C1CC1 | 3.99% |
| CCC[C@H]1CN(CCS(C)(=O)=O)C[C@@H]1NC(=O)c1ccccc1F | -5.88% |
| COc1ccccc1OCc1cc(C(=O)N2CCCCCC2CO)n[nH]1 (stereo unspecified) | -2.48% |
| O=C(NCCc1cnccn1)c1cccc(S(=O)(=O)NC2CCOC2)c1 (stereo unspecified) | 6.3% |
| CN(Cc1cccc(C(N)=O)c1)Cc1nc2c(cnn2C)c(=O)[nH]1 | -2.97% |
| CCn1nc2c(cc1=O)CN(Cc1nc(C)c(C)o1)CC2 | -3.59% |
| Cc1ccccc1SCC(=O)NS(=O)(=O)c1ccc2c(c1)OCCO2 | -1.22% |
| Cc1cc(NC(=O)CN2CCC(N(C)Cc3ncc(C)o3)C2)n(C)n1 (stereo unspecified) | -6.49% |
| Cn1ccc(C(=O)NCc2ccc(N3CCOCC3)nc2)cc1=O | -14.3% |
| Cc1ncccc1CNCC1CCN(CC(C)O)CC1 (stereo unspecified) | -5.59% |
| COCCN(C)C(C)c1cccc(S(N)(=O)=O)c1 (stereo unspecified) | -28% |
| Cc1nc(C2CCCN(C(=O)c3ccc(S(C)(=O)=O)cc3)C2)no1 (stereo unspecified) | -11.3% |
| Cc1cnn(CC2CCCN2C(=O)c2cc(O)nc3ccccc23)c1 (stereo unspecified) | -6.5% |
| COCCN1CC(C(=O)NCc2cccnc2-n2cccn2)CC1=O (stereo unspecified) | 3.74% |

| Structure (SMILES) | cytotoxicity at 10 µM |
| --- | --- |
| CC(C)c1nnc2n1CCN(C(=O)COc1ccc(C(N)=O)cc1)C2 | 0.0102% |
| CCC(O)CN1CCN(C(=O)c2cccc3[nH]ncc23)CC1 (stereo unspecified) | -11.2% |
| CN(Cc1ccccc1F)C(=O)CS(=O)(=O)Cc1ccc(Cl)c(Cl)c1 | 3.2% |
| Cc1cc(C(=O)N[C@H](C)c2onc(-c3cccnc3)c2C(=O)O)c(C)o1 | 1.47% |
| COCC(=O)N1CCC2(CCc3ccc(F)cc32)CC1 | -148% |
| Cc1nc(CN2C(=O)CCC23CCN(Cc2ccoc2)CC3)cs1 | -0.902% |
| CCn1cncc1CN1CCN(CC2(c3ccc(C)cc3)CC2)CC1 | -10.7% |
| Cc1cc(CN2C[C@@H](N3CCN(C)CC3)[C@H]3OCCC[C@H]32)oc1C | -132% |
| Cc1ncsc1CN1C[C@@H](OCc2ccccn2)[C@H]2OCCC[C@H]21 | -141% |
| CC(C)(C)NC(=O)CN1CCNCC1 | -143% |
| CN1CCN(C2COC3(CCN(CC4CC4)CC3)C2)CC1 (stereo unspecified) | -6.81% |
| O=C1CCCN1Cc1nnc2n1CCN(Cc1ccccn1)CC2 | -9.87% |
| C[C@@H]1CN(CCc2ccccc2)C[C@]12CCN(CC(=O)N(C)C)C2=O | -4.19% |
| Cn1cccc1C(=O)NC[C@]12COC[C@H]1CN(Cc1nccs1)C2 | -2.74% |
| COC1COC2(CCN(Cc3cccc(Cl)c3)CC2)C1 (stereo unspecified) | -1.31% |
| Cc1nc(CN2CC3(CCN(c4ncc(F)cn4)C3)CC2=O)cs1 (stereo unspecified) | 3.25% |
| CN1CCN(C(=O)c2n[nH]c3c2CN(C2CCOCC2)CC3)CC1 | 3.41% |
| CCn1cc(-n2cc3nc(N4CCCC4)[nH]cc-3c2=O)cn1 | 2.77% |
